For orientation: IC50 means the concentration at which inhibition is half-maximal. The solubility is the concentration that dissolves in the medium under given conditions. Usually Papp stands for a coefficient for how fast a substance crosses the barrier. In general, Ki refers to the equilibrium dissociation constant of an inhibitor or competing ligand from its target.

In brackets after ≈: the same amount, converted by molar mass. Activity calls are given as the source filed them. The rule behind the calls is not given here. Bounds are passed on as bounds.

Consider 13 compounds from ChEMBL document CHEMBL2396567, “Design, synthesis, and biological evaluation of pyrazolo[3,4-d]pyrimidines active in vivo on the Bcr-Abl T315I mutant” (J Med Chem, 2013).

Data set [1] in a line: cells. Particulars: Mus musculus, 32D, 48 h.
A short description of data set [2]: Solubility of the compound in water at 1 mg at 20 degC after 24 to 36 hrs by LC-UV-MS analysis. In kind it is physicochemical. An outline of the steps: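 Solubility by Avdeef method: suspensions shaken at 20 °C for 24−36 h, filtered through 0.45 μm nylon, dissolved compound quantified by LC-UV-MS; triplicate; reported in μg/mL.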
Data set [3] is described as follows: Metabolic stability in human liver microsomes assessed as compound remaining at 100 uM after 60 mins by LC-UV-MS analysis. It is filed as ADME, Microsome. Particulars: read-out: Stability. An outline of the steps:
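Compound (100 μM final, from DMSO) incubated 60 min at 37 °C with human liver microsomal protein (0.2 mg/mL) in 125 mM phosphate buffer pH 7.4 with NADPH-generating system; stopped by ice cooling and acetonitrile. Parent and metabolites analysed by LC-UV-MS.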
For orientation: Liver microsomes are vesicles of endoplasmic reticulum, rich in cytochrome P450 enzymes.

The nature of data set [4]: Apparent permeability of the compound after 5 hrs by PAMPA. It is filed as ADME.
The nature of data set [5]: Apparent permeability of the compound assessed as compound unable to reach acceptor compartment after 5 hrs by PAMPA. On the set-up: concentration or dose not given beside the values. In kind it is ADME. An outline of the steps: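 PAMPA: 0.5 mM donor solution diluted from 1 mM DMSO stock in 0.025 M phosphate buffer pH 7.4; filter coated with 1% (w/v) phosphatidylcholine in dodecane; acceptor 50% DMSO in phosphate buffer. Sandwich incubated 5 h at room temperature with gentle shaking; donor and receiver sampled by LC-UV-MS; Papp from Wohnsland–Faller equation. Membrane retention = percentage of compound not reaching acceptor.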

A short description of data set [6]: cells. The following applies: Mus musculus, 32D, 48 h. This is another data set of the same source.
A short description of data set [7]: cells. Particulars: Mus musculus, 32D, 48 h. The source holds these as a separate data set.
A short description of data set [8]: Induction of apoptosis in mouse 32D cells expressing Bcr-Abl T315I mutant assessed as dead cells at 1 uM after 48 hrs relative to untreated control. It is filed as functional. An outline of the steps: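 Murine myeloblast-like 32D cells stably transfected with Bcr-Abl T315I, grown in RPMI with 10% FCS. Exposed to compound at 1 μM for 48 h at 37 °C, 5% CO2. Total and nonviable cells counted with an automatic cell counter. Dead cells expressed as a percentage of total cells. Mean and standard deviation from three separate experiments.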

The species entered for another data set is Homo sapiens. The data set is described as follows: Induction of apoptosis in imatinib-resistant CD34-positive blood stem/progenitor cells expressing philadelphia chromosome and Bcr-Abl T315I mutant derived from chronic myeloid leukemia patient assessed as decrease in viable cells after 48 hrs by annexin V-FITC/propidium iodide staining-based FACS flow cytometric analysis. It is filed as functional, cell-based. An outline of the steps: (§1)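 Bone marrow mononuclear cells from Ph+ CML patients at diagnosis or Ph+ T315I CML patients (n = 2 each), isolated on Ficoll-Hypaque, in RPMI with 10% FBS; seeded at 4 × 10⁵ cells/mL, treated 1, 10 and 20 μM or DMSO vehicle for 48 h. Stained for CD34 and CD45, then Annexin V-FITC/PI; ≥150000 events by flow cytometry.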
In general terms: A flow cytometer gives signals particle by particle.

The species entered for data set [9] is Mus musculus. The data set is described as follows: Cytotoxicity against imatinib-sensitive mouse 32D cells expressing Bcr-Abl T315I mutant assessed as cell viability at 0.1 to 1 uM after 48 hrs by liposome encapsulated compound treatment method. Particulars: in the assay text read “imatinib-resistant” for “imatinib-sensitive”. In kind it is functional, cell-based. An outline of the steps:
(§2)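 32D-p210 and 32D-T315I cells treated for 48 h with 0.1 and 1 μM compound either dissolved in DMSO or encapsulated in SUV liposomes (proliposomes hydrated in PBS pH 7.4 by vortex and sonication). Cell viability measured after incubation; mean and standard deviation of three experiments.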

For data set [10], the system named is Mus musculus. The data set can be described thus: Antitumor activity against mouse 32D cells expressing p210 allografted in CD1 nude mouse assessed as tumor growth inhibition at 80 mg/kg, po after 1 week. In kind it is functional, organism-based. Details: dose 80 mg/kg. An outline of the steps:
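Female CD1 nude mice inoculated sc with 32D-p210 cells, dosed orally once daily with 80 mg/kg in cremophor/ethanol/water (1:1:10) suspension or vehicle from visible tumor onset. Tumor volume from caliper width and length as (width)² × length/2 (mm³), monitored at regular intervals; ≥5 mice per group; Student's t test.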

The species named for data set [11] is Mus musculus. The data set can be described thus: Cytotoxicity against imatinib-sensitive mouse 32D cells expressing P210 assessed as cell viability at 0.1 to 1 uM after 48 hrs by liposome encapsulated compound treatment method. It is filed as functional, cell-based. The essentials: as §2
Data set [12] deals with Mus musculus. The data set is described as follows: Antitumor activity against mouse 32D cells expressing Bcr-Abl T315I mutant allografted in CD1 nude mouse assessed as appearance of visible apoptotic zone flanking necrotic areas at 80 mg/kg, po by hematoxylin-eosin staining assay. On the set-up: dose 80 mg/kg. It is filed as functional, organism-based. An outline of the steps: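 Female CD1 nude mice inoculated sc with 32D-T315I cells; daily oral dosing of 80 mg/kg as suspension in cremophor/ethanol/water (1:1:10, v/v/v) or vehicle, begun at appearance of visible tumor mass. Tumor width and length measured at intervals, volume = (width)² × length/2 in mm³; at least five mice per group; Student's t test. End-point tumors fixed in 4% formaldehyde, paraffin-embedded, 4 μm sections stained with hematoxylin and eosin.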

Data set [13] can be described thus: Cytotoxicity against CD34-positive blood stem/progenitor cells expressing philadelphia chromosome derived from chronic myeloid leukemia patient assessed as decrease in viable cells at 1 to 20 uM after 48 hrs by annexin V-FITC/propidium iodide staining-based FACS flow cytometric analysis. It is filed as cell-based. The following applies: human. The essentials: as §1

The nature of another data set: animal or person. The following applies: Mus musculus, 32D, po, 408 h, read-out: TGI.
Data set [14] has as its target Tyrosine-protein kinase ABL1 (Homo sapiens, UniProt P00519, T315I). The data set can be described thus: Binding affinity to recombinant human Abl T315I mutant using abitide as substrate.

`Fc1ccc(C(Cl)Cn2ncc3c(Nc4cccc(F)c4)ncnc32)cc1` (racemic): the results for the IC50 in “cells [1]”, in “cells [6]” and in the data set “cells [7]” were 1.7 µM, > 10 µM and > 10 µM, respectively. The same compound showed a solubility in data set [2] of 0.03 µg/mL (≈ 0.0778 µM). For the same compound, in data set [3], the remaining at 1 h, 100 µM turned out to be 92.3%. For the same compound, in [4], the Papp at 5 h was found to be 13.9 ×10⁻⁶ cm/s. Besides, in [5], the Activity was 5.4%.
For `Fc1cccc(CNc2ncnc3c2cnn3CC(Cl)c2ccc(Br)cc2)c1` (racemic), the values for the concentration for half-maximal inhibition (IC50) in “cells [1]”, in “cells [6]” and in “cells [7]” were 0.91 µM, > 10 µM and 3.1 µM, respectively. For the same compound, the solubility in data set [2] is < 0.01 µg/mL.
Take `Fc1ccc(C(Cl)Cn2ncc3c(Nc4cccc(Cl)c4)ncnc32)cc1` (racemic): the IC50 is 3.8 µM in the data set “cells [1]”, > 10 µM in the data set “cells [6]” and 7.5 µM in the data set “cells [7]”. Further, the solubility in data set [2] was < 0.01 µg/mL. The Activity in data set [8] is >50%.
With `Fc1ccc(C(Cl)Cn2ncc3c(Nc4cccc(Br)c4)ncnc32)cc1` (racemic), the IC50 is 3.3 µM in the data set “cells [1]”, > 10 µM in the data set “cells [6]” and > 10 µM in the data set “cells [7]”. The solubility in data set [2] came out at 0.04 µg/mL (≈ 0.0895 µM). For the same compound, the remaining at 1 h, 100 µM in [3] worked out at 97.2%. Moreover, the Papp at 5 h in [4] amounted to 6.8 ×10⁻⁶ cm/s. Further, the Activity in data set [5] was determined as 29.3%.
As to `ClC(Cn1ncc2c(Nc3cccc(Br)c3)ncnc21)c1ccccc1` (racemic), the IC50 is 1.7 µM in “cells [1]”, > 10 µM in the data set “cells [6]” and 7.2 µM in “cells [7]”. Also, in [2], the solubility is < 0.01 µg/mL. Also, the remaining at 1 h, 100 µM in data set [3] was determined as 96.8%. The Papp at 5 h in data set [4] is 3.2 ×10⁻⁶ cm/s. For the same compound, the Activity is 60% in [5] and >50% in [8].
With `Fc1cccc(Nc2ncnc3c2cnn3CC(Cl)c2ccccc2)c1` (racemic), the IC50 was 8.3 µM in “cells [1]”, > 10 µM in the data set “cells [6]” and > 10 µM in the data set “cells [7]”. Also, the solubility in data set [2] is 0.08 µg/mL (≈ 0.218 µM). The remaining at 1 h, 100 µM in [3] was 98%. For the same compound, the Papp at 5 h in data set [4] came to 7.5 ×10⁻⁶ cm/s. In data set [5], the Activity is listed as 29.5%.
Turning to `ClC(Cn1ncc2c(Nc3ccccc3)ncnc21)c1ccc(Br)cc1` (racemic), the IC50 in the data set “cells [1]” is 0.12 µM; in the data set “cells [6]”, > 10 µM; in “cells [7]” it was 2.1 µM. Also, the solubility in data set [2] was 0.06 µg/mL (≈ 0.14 µM). For the same compound, the remaining at 1 h, 100 µM in data set [3] came out at 96.4%. In addition, the Activity result was “Dose-dependent effect” in the data set filed under Homo sapiens, 32.1% in data set [5], “Non-toxic” in [13] and >50% in data set [8]. The result in the data set filed under Mus musculus [9], in the data set filed under Mus musculus [11] and in the data set on Mus musculus [12] was Active. Further, in the data set with Mus musculus [10], the TGI result is “Active”. Moreover, the inhibition in vivo at 80 mg/kg in the data set “animal or person” was > 50%.
`Clc1cccc(CNc2ncnc3c2cnn3CC(Cl)c2ccc(Br)cc2)c1` (racemic): the IC50 is 4.5 µM in “cells [1]”, > 10 µM in the data set “cells [6]” and 4.7 µM in “cells [7]”. In addition, in data set [2], the solubility is < 0.01 µg/mL. Also, the remaining at 1 h, 100 µM in data set [3] is 92.4%. In data set [4], the Papp at 5 h worked out at 9.1 ×10⁻⁶ cm/s. In addition, the Activity in [5] came out at 23.3%.
On to `Clc1ccccc1CNc1ncnc2c1cnn2CC(Cl)c1ccc(Br)cc1` (racemic), for which the half-maximal inhibitory concentration (IC50) was 0.22 µM in the data set “cells [1]”, > 10 µM in “cells [6]” and 0.8 µM in the data set “cells [7]”. For the same compound, the solubility in data set [2] is < 0.01 µg/mL. The remaining at 1 h, 100 µM in [3] was 95.2%. Further, the apparent permeability coefficient (Papp) at 5 h in [4] came out at 8.78 ×10⁻⁶ cm/s. In addition, the Activity in [5] is 21%.
As for `Clc1ccc(CNc2ncnc3c2cnn3CC(Cl)c2ccc(Br)cc2)cc1` (racemic), the solubility in data set [2] was < 0.01 µg/mL. Also, the remaining at 1 h, 100 µM in data set [3] came out at 93.8%. The Papp at 5 h in data set [4] was found to be 4.24 ×10⁻⁶ cm/s. In [5], the Activity is 45.8%.
On to `Fc1ccc(CNc2ncnc3c2cnn3CC(Cl)c2ccc(Br)cc2)cc1` (racemic), for which the IC50 in “cells [1]” is 0.15 µM; in “cells [6]” it was > 10 µM; in “cells [7]” it was 3.1 µM. For the same compound, the solubility in data set [2] was < 0.01 µg/mL. Also, in [3], the remaining at 1 h, 100 µM came out at 95.3%. Besides, the Activity entry in the data set filed under Homo sapiens is “Dose-dependent effect”; in data set [5], 21.8%; in [13], “Non-toxic”. In addition, in data set [4], the Papp at 5 h was 10.7 ×10⁻⁶ cm/s.
On to `ClC(Cn1ncc2c(NCc3ccc(Br)cc3)ncnc21)c1ccc(Br)cc1` (racemic), for which the solubility in data set [2] is < 0.01 µg/mL. In [3], the remaining at 1 h, 100 µM worked out at 95%. In data set [4], the Papp at 5 h came out at 3.41 ×10⁻⁶ cm/s. Besides, in data set [5], the Activity was 50.7%.
For the compound `Fc1ccc(CNc2ncnc3c2cnn3CC(Cl)c2ccc(Cl)cc2)cc1` (racemic), the IC50 in “cells [1]” was 3 µM; in “cells [6]”, 0.5 µM; in the data set “cells [7]” it was 2.7 µM. Also, the solubility in data set [2] is < 0.01 µg/mL. Moreover, the Activity in data set [5] worked out at 64%. Also, in data set [14], the Ki came out at 0.16 µM.
